# Source: PubChem
# M4 ag: human M4 muscarinic receptor agonists, primary screen, CHO-K1 cells, Fluo-8 calcium fluorescence. CHO-K1 hM4/Gqi5; vehicle 0%, full acetylcholine response 100%. activation, % at 3 µM. 360,000 compounds, 0.14% hits;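 active means activation above the run mean over all test wells plus 3 SD, cut at about 32% in these data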;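 further: peak over basal fluorescence ratio per well then scaled between controls; 0% = DMSO wells and 100% = acetylcholine at EC100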
# Target sequence (P08173 whole entry, looked up): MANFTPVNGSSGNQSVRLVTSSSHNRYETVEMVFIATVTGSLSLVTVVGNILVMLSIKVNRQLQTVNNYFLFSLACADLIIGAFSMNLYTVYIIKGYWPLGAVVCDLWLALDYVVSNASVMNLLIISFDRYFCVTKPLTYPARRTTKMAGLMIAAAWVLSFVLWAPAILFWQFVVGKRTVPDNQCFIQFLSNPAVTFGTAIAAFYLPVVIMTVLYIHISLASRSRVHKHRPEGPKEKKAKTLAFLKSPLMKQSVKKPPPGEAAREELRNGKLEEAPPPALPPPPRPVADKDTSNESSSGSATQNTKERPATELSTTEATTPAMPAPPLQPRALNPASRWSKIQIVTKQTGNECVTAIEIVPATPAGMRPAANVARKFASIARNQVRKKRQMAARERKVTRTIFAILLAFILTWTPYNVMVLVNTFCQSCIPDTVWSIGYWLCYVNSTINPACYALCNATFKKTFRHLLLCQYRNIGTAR
# M4 PAM: human M4 muscarinic receptor positive allosteric modulators, primary screen, CHO-K1 cells, Fluo-8 calcium fluorescence | Muscarinic acetylcholine receptor M4 (Homo sapiens), P08173 | CHO-K1 hM4/Gqi5, ACh EC20; 0% = ACh EC20, 100% = maximal ACh | activation, % at 3 µM | 360,000 compounds, 0.4% hits | AID 624126, 2012;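 active means activation above its plate's cutoff, the mean activation of sample wells plus 3 SD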
# CHRM4 antagonist: human M4 muscarinic receptor antagonists, primary screen, CHO cells, Fluo-8 calcium fluorescence | 360,000 compounds, 0.73% hits | AID 624125, 2012 | inhibition, % at 3 µM | CHO-hM4 cells, ACh EC80;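 active means inhibition above its plate's cutoff, the mean inhibition of sample wells plus 3 SD, cut at about 27% in these data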;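 further: 0% = acetylcholine EC80 with DMSO and 100% = DMSO without agonist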
# M5 antag: human M5 muscarinic receptor antagonists, primary screen, CHO cells, Fluo-8 calcium fluorescence; Muscarinic acetylcholine receptor M5 (Homo sapiens), P08912; CHO-hM5 cells, ACh EC80; inhibition, % at 3 µM; 360,000 compounds, 0.59% hits;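 active means inhibition above a per-plate cutoff, the mean of that plate's test compounds plus 3 SD, cut at about 27% in these data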;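 further: 0% = acetylcholine EC80 with DMSO and 100% = DMSO without agonist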
# M5 PAM: human M5 muscarinic receptor positive allosteric modulators, primary screen, CHO-K1 cells, Fluo-8 calcium fluorescence. activation, % at 3 µM. Muscarinic acetylcholine receptor M5 (Homo sapiens), P08912. CHO-K1 hM5, ACh EC20 PAM; 0% = ACh EC20, 100% = ACh EC100. 360,000 compounds, 0.3% hits;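 active means activation above the run cutoff, the mean activation of all test compounds plus 3 SD, cut at about 18% in these data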
#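 Assay system: CHO-K1 hM5 cells / Incubation: Fluo-8 loading 80 min at 37 °C plus 30 min room temperature / Technique: Fluo-8 calcium dye fluorescence, kinetic read / Repeats: single replicate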
# M5 ag: human M5 muscarinic receptor agonists, primary screen, CHO-K1 cells, Fluo-8 calcium fluorescence. Muscarinic acetylcholine receptor M5 (Homo sapiens), P08912. CHO-K1 hM5 cells; 0% DMSO wells, 100% maximal acetylcholine response. activation, % at 3 µM. 360,000 compounds, 0.19% hits;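 active means activation above the run's mean over test compounds plus 3 SD, cut at about 23% in these data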;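 further: signal is peak over basal fluorescence ratio across the kinetic read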
# Numbers without * were called inactive. The list is not random: actives were taken first. Their share in the collection is about 1.8%.
SMILES,M4 ag,M4 PAM,CHRM4 antagonist,M5 antag,M5 PAM,M5 ag
CC1CN(C(=O)c2ccc(NS(=O)(=O)c3ccc(C(C)(C)C)cc3)cc2)CC(C)O1 (configuration not stated),33*,-6,12,2,-4,48*
CC(C)Cn1c(C23CC4CC(CC(C4)C2)C3)n[nH]c1=S,-2,-14,27*,19,-30,-23
COc1ccc(CCNC(=O)COC(=O)c2sc(C)nc2C)cc1,0,0,2,-4,-7,5
COc1cccc(CNc2nc(NCc3ccccc3)nc3ccsc23)c1,58*,-16,44*,45*,-21,31*
CCCCCOc1ccc(Br)cc1CSC(=N)N,12,-14,25,32*,-17,4
CC1CCCCN1C(=O)CSc1nnc(-c2ccco2)n1CC1CCCO1 (configuration not stated),2,30*,9,0,0,2
CC1(C)Cc2c(c(N3CCOCC3)nc3sc(C(=O)Nc4ccccc4)c(N)c23)CO1,5,5,-13,-7,3,0
COc1ccc(C2c3c(ncn(CCCO)c3=N)Oc3ccc4ccccc4c32)cc1 (configuration not stated),19,-9,0,7,-10,-4
CN(C)CCNc1oc(COc2cccc(Cl)c2)nc1C#N,1,-4,15,-5,4,1
O=C(O)CC1(CC(=O)Nc2cc(F)ccc2Cl)CCCCC1,0,-8,0,4,0,-2
CCOc1ccc(CCNC(=O)CCc2nnc3ccc(N4CCCCC4)nn23)cc1OCC,0,-10,32*,6,-9,-5
Cc1cc(C(=O)CN2C(=O)NC(C)(c3ccccc3)C2=O)c(C)n1CC1CCCO1 (configuration not stated),3,18,27*,3,-2,2
COc1ccc(S(=O)(=O)N2CC3CCCN3c3ccc(C(F)(F)F)cc32)cc1 (configuration not stated),0,-15,30*,1,-6,-2
COc1ccc(S(=O)(=O)N2CCN(C(=O)c3cc(-c4ccc(C)cc4)n[nH]3)CC2)cc1,18,-8,-22,-2,-9,0
COc1cccc(-c2ccc(NC(=O)C3CCCN(Cc4cnc(C)s4)C3)cc2)c1 (configuration not stated),13,-6,4,0,-1,-1
C#Cc1ccc(NC(=O)C2(C)CCN2C(=O)CC(c2ccccc2)c2ccccc2)cc1 (configuration not stated),-1,-12,8,0,-7,-3
O=C(NNc1c([N+](=O)[O-])cc(C(F)(F)F)cc1[N+](=O)[O-])c1ccco1,13,-3,6,24,-13,7
Cc1nn(CC(=O)N2CCc3ccccc3C2)c(C)c1Cl,-1,1,-8,-11,21*,-5
O=C(c1cccs1)n1cc(C(=S)N2CCOCC2)c2ccccc21,1,-5,7,3,-3,-3
O=C(COC(=O)c1cccc(S(=O)(=O)N2CCOCC2)c1)NCc1ccccc1,2,3,-10,13,-6,0
CCS(=O)(=O)c1ccc(O)c(NC(=O)CCCC(=O)O)c1,0,-3,12,-1,2,2
COc1ccccc1-c1cc(C2CC2)nc(N)c1C#N,-2,10,1,-9,5,-2
OC(c1ccc(-c2ccccc2)cc1)c1ncc(-c2ccccc2Cl)[nH]1 (configuration not stated),5,3,-7,-4,0,1
COc1cccc(N2CC(C)Cn3c2nc2c3c(=O)[nH]c(=O)n2C)c1 (configuration not stated),-1,4,-11,9,-7,-4
Cc1ccc2cc(NC(=O)c3ccc(C(C)(C)C)cc3)ccc2n1,21,11,20,27*,0,-3
SMILES,M4 ag,M4 PAM,CHRM4 antagonist,M5 antag,M5 PAM,M5 ag
CC1CC(C)CN(S(=O)(=O)c2ccc(NC(=O)[C@@H]3CCCN3C(=O)c3cccs3)cc2)C1 (some centres not stated),-1,-6,28*,3,-22,-8
O=C1NC[C@H](c2ccccc2)OC(=O)[C@@H](Cc2ccc(F)cc2)C/C=C\C[C@H]1CC(=O)N(CCO)Cc1ccccc1,36*,-11,34*,17,-37,8
Nc1cc(=O)[nH]c(SCC(=O)N2N=C(c3ccc4ccccc4c3)CC2c2ccccc2)n1 (configuration not stated),1,-10,36*,6,-5,-4
COc1cc(-n2c(=O)c3ccccc3n(Cc3ccccc3)c2=O)cc(OC)c1OC,0,2,-2,30*,30*,3
O=C(O)C1CCCC2CN3CCc4c([nH]c5ccccc45)C3C(O)C21 (configuration not stated),0,-2,1,1,-3,1
CC(Oc1ccccc1)c1ccnn1S(=O)(=O)c1ccccc1 (configuration not stated),-2,12,-3,1,20*,-15
O=C(c1ccccc1)c1c2c(cc3sc4ccccc4[n+]13)-c1cccc3cccc-2c13,33*,-39,59*,25,-5,19
CCOc1ccc(CCNC(=O)CSc2n[nH]c(N)n2)cc1OCC,0,-7,13,30*,-8,-3
CCCc1nc2c3ccccc3ccn2c1Cc1cccc(F)c1,-1,-17,57*,47*,-22,-8
COc1ccc(C(=O)OCC[N+]2(C)CCOCC2)cc1,1,10,-16,8,6,-9
CC(C)C(=O)NNC(=O)c1cc2sccc2s1,1,2,-3,10,-2,2
CCN(C(=O)COC(=O)CNC(=O)c1cccs1)c1c(N)n(Cc2ccccc2)c(=O)[nH]c1=O,2,7,3,5,2,4
CC1CCC2C(=O)N(c3ccc(NC4CCN(Cc5ccccc5)CC4)c([N+](=O)[O-])c3)C(=O)C2C1 (configuration not stated),4,-59,29*,24,-36,-18
CN1CCC(OC2c3ccccc3CCc3ccccc32)CC1,3,-12,99*,99*,-20,-2
Nc1nc2cc3c(cc2cc1C(=O)NCc1ccc(F)cc1)OCO3,15,-7,11,27*,-19,11
COc1ccccc1-c1cnc(C(O)c2ccc(SC)cc2)[nH]1 (configuration not stated),6,-3,-2,-1,4,2
O=C(CCC(=O)N1CCN(c2ccc(Cl)c(Cl)c2)CC1)c1ccccc1,11,-9,17,27*,-15,3
Cc1cc(C)n2nc(C(=O)N/N=C/c3cccc(Cl)c3)nc2n1,1,32*,1,2,-3,0
